A selection: hits, their analogues and other compounds. The true share with any hit is near 2%.
CaV13 FRET inh = Disruptors of the CACNA1D IQ motif to Ca2+-dependent inactivation inhibitor domain association, primary screening, Förster resonance energy transfer in intact living …. HEK cells, CFP/YFP FRET ICDI-IQ, plate reader, 10 min; percent FRET-ratio fall versus neutral wells. inhibition, % at 12.3 µM. actives 0.098% (n = 340,000);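 active = mean replicate inhibition of at least 30% and at least 1% of replicates passing that level; inconclusive = only one of the two criteria is met; inactive = neither criterion is met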;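 note: 0% = median of the neutral control wells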
Casp6 inh = blocks human caspase-6 cleavage activity; purified caspase-6, Z-VEID-R110 cleavage fluorescence; inhibition, % at 12.5 µM; actives 0.53% (n = 350,000);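 active = mean inhibition across replicates at least about 35%, with every replicate also reaching that limit, limit read from the data; inconclusive = only one of the two criteria met; inactive = neither criterion met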;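 note: 0% = median of neutral control wells and 100% = no fluorescence left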
Target sequence (P55212 24-179 limits assumed): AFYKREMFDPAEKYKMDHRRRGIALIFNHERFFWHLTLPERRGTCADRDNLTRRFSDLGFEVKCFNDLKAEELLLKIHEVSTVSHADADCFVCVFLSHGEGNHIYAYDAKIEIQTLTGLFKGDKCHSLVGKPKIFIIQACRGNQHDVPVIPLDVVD
Target sequence (P55212 194-293 limits assumed): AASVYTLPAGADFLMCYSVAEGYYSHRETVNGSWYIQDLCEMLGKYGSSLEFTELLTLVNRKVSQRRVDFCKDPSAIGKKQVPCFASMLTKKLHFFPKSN
XiGFP reactiv = reactivates the inactive X chromosome in mouse fibroblasts | XiGFP mouse fibroblasts, % GFP-positive cells imaging, 3 d; cells co-treated with 5-aza-dC sensitizer; scaled so ellipticine positive control = 100% | actives 0.055% (n = 360,000) | AID 743238 | activation, % at 7.58 µM;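 active = mean normalized replicate activation at least 10% and every replicate at or above 10%; inconclusive = only one of the two criteria met; inactive = mean below 10% and not all replicates reach 10%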;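 note: 0% = median of on-plate neutral control wells and 100% = ellipticine 6 µM median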
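assay system = SV40-immortalized XiGFP fibroblast cells, line 68-5-11 | buffer or medium = DMEM plus 5-aza-dC sensitizer | doses = single-point pinned compound dosing | times = 3-day compound exposure, then 15 min fixation at room temperature | benchmarks = positive control ellipticine, 6 µM final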
FN deposition inh = fibronectin deposition inhibition. inhibition, % at 12.6 µM. AID 743247. actives 0.086% (n = 350,000). AH1F fibroblasts, Alexa488-fibronectin deposition fluorescence, overnight;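 active = mean inhibition across replicates of 30% or more, regardless of how many single replicates reach that level; inconclusive = mean under 30% yet at least half of replicates reach 30%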;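 note: positive control wells lacked labelled fibronectin entirely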
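Material – AH1F fibroblast monolayer, labelled fibronectin deposition · Reagent – labelled fibronectin 24 nM · Timing – 1 h adhesion, overnight exposure · Measured by – fluorescence at 485 nm excitation, 525 nm emission · Read-out – inhibition of fibronectin deposition signal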
DENV2 CPE rescue = protects cells from dengue virus 2 cytopathic effect. DENV2-infected cells, cytopathic effect rescue, plate reader. CPE inhibition, % at 9.99 µM. actives 1.7% (n = 350,000); in the data active = CPE inhibition above about 20%, passing the limit was not always enough; inconclusive = no clear call, values can overlap the other calls; tested in BHK-21 cells;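 note: 0% = median of neutral control wells and 100% = median of positive control wells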
The depositor's hits bear a star.

How did Cc1cc(-n2nnc3ccccc32)nc2ccccc12 do in these assays?
CaV13 FRET inh: -5; Casp6 inh: 55*; FN deposition inh: 5

What do the screens show for `O=[N+]([O-])c1ccc(OCCCCCN2CCOCC2)cc1`?
CaV13 FRET inh: -3; Casp6 inh: -3; XiGFP reactiv: 0; FN deposition inh: 4; DENV2 CPE rescue: 26*

How did C[C@H](CO)N1C[C@H](C)[C@H](CN(C)S(=O)(=O)c2ccccc2F)OCc2cn(nn2)CCCC1=O do in these assays?
XiGFP reactiv: -1; FN deposition inh: -13

What do the screens show for `COCCN(C[C@H]1N[C@H](CO)[C@@H]1c1ccc(-c2ccc(F)cc2)cc1)C(C)=O`?
Casp6 inh: 0; XiGFP reactiv: 0; FN deposition inh: -20; DENV2 CPE rescue: 35*

What do the screens show for `CC1CCN(C(=O)COC(=O)c2ccc(Br)o2)CC1`?
CaV13 FRET inh: -8; Casp6 inh: -3; DENV2 CPE rescue: 4

How did CC(C)(C)c1ccc(C(=O)NNC(=S)NC(=O)c2cccnc2)cc1 do in these assays?
CaV13 FRET inh: -3; Casp6 inh: 0; XiGFP reactiv: 0; FN deposition inh: 6; DENV2 CPE rescue: 3

Results for CCOC(=O)C1=C(C)NC(=O)NC1c1ccc(N(CC)CC)cc1 (stereo not drawn) ?
CaV13 FRET inh: -6; Casp6 inh: -4; XiGFP reactiv: 0; FN deposition inh: 6; DENV2 CPE rescue: 8

Results for C/C(CC(=O)Nc1ccc(Cl)c(Cl)c1)=N\NC(=O)Cc1ccccc1 ?
CaV13 FRET inh: -5; Casp6 inh: -2; XiGFP reactiv: 0; FN deposition inh: 0; DENV2 CPE rescue: 51*

What do the screens show for `COc1ccccc1NC(=O)N[C@@H]1CC[C@@H](CCNS(=O)(=O)c2ccc(C)cc2)O[C@@H]1CO`?
Casp6 inh: 1; XiGFP reactiv: 0; DENV2 CPE rescue: 1

What do the screens show for `O=C(c1ccc(Br)cc1)C(CN1CCOCC1)c1ccccc1` (stereo not drawn)?
CaV13 FRET inh: -17; Casp6 inh: 5; XiGFP reactiv: 0; FN deposition inh: 34*; DENV2 CPE rescue: -6

How did CCCC[C@@H]1CNCCN1CCc1cc(C(F)(F)F)cc(C(F)(F)F)c1 do in these assays?
CaV13 FRET inh: -5; XiGFP reactiv: 0; FN deposition inh: 0; DENV2 CPE rescue: 8

How did CCN(CC)CCNC(=O)c1ccc2c(c1NCCO)C(=O)c1ccccc1C2=O do in these assays?
CaV13 FRET inh: -6; Casp6 inh: 36*; XiGFP reactiv: 0; FN deposition inh: 3; DENV2 CPE rescue: -15

Results for Nc1c(C(=O)NCc2ccco2)nnn1Cc1ccccc1 ?
CaV13 FRET inh: -6; FN deposition inh: 30*

What do the screens show for `CCCNC(=O)Nc1ccc2c(c1)C(=O)N(C)C[C@@H](OC)[C@H](C)CN(Cc1cncnc1)[C@@H](C)CO2`?
Casp6 inh: 0; XiGFP reactiv: 0; FN deposition inh: 7

Results for CC(C)c1cn(CC[C@@H]2CC[C@H](NC(=O)C3CCOCC3)[C@@H](CO)O2)nn1 ?
Casp6 inh: 0; XiGFP reactiv: 0; DENV2 CPE rescue: 71*

What do the screens show for `COc1ccccc1C#Cc1ccc2c(c1)[C@H]1[C@H](CCN1C(=O)c1ccc(F)cc1)[C@H](CO)N2`?
Casp6 inh: -1; XiGFP reactiv: 0; FN deposition inh: 7; DENV2 CPE rescue: inconclusive

What do the screens show for `COc1ccc2nc(NC(=O)c3ccc([N+](=O)[O-])o3)sc2c1`?
CaV13 FRET inh: -20; Casp6 inh: 7; XiGFP reactiv: 0; FN deposition inh: 5; DENV2 CPE rescue: 21*

Results for C[C@@H]1CCCCO[C@@H](CN(C)S(=O)(=O)c2ccccc2)[C@H](C)CN([C@@H](C)CO)C(=O)c2cc(NC(=O)CCCN(C)C)ccc2O1 ?
Casp6 inh: 1; XiGFP reactiv: 0; FN deposition inh: -5; DENV2 CPE rescue: 26*

How did COc1ccc([Si](C)(C)[C@@H]2[C@@H](CCO)O[C@]3(C(=O)N(Cc4ccccc4)c4ccc(N5C(=O)c6cccc7cccc5c67)cc43)[C@H]2C)cc1 do in these assays?
Casp6 inh: -1; DENV2 CPE rescue: -3

How did CNC[C@H]1Oc2ccc(NC(=O)CCN3CCOCC3)cc2C(=O)N([C@H](C)CO)C[C@@H]1C do in these assays?
Casp6 inh: 3; XiGFP reactiv: 0; FN deposition inh: -4; DENV2 CPE rescue: 27*

How did COc1ccc2c3c([nH]c2c1)[C@H](CO)N(Cc1ccccc1)CC31CN(S(=O)(=O)c2ccc(C)cc2)C1 do in these assays?
Casp6 inh: 4; XiGFP reactiv: 0; DENV2 CPE rescue: 36*

How did O=C(NC[C@@H]1CC[C@@H]2[C@@H](CN2S(=O)(=O)c2ccccc2[N+](=O)[O-])O1)C1CCCCC1 do in these assays?
Casp6 inh: -5; DENV2 CPE rescue: -5

Results for C[C@@H]1C(=O)NCCC=CC[C@H](C)Oc2ccccc2C(=O)N1C (mixture of isomers) ?
XiGFP reactiv: 0; FN deposition inh: -1

How did COc1ccc(NC(=O)CN(C)C(=O)CC2CCCC2)cc1 do in these assays?
CaV13 FRET inh: -6; Casp6 inh: 4; XiGFP reactiv: 0; FN deposition inh: 11; DENV2 CPE rescue: 20*

What do the screens show for `CNC[C@H](CC1CCCCC1)NC[C@H](Cc1ccccc1)NCCC12CC3CC(CC(C3)C1)C2`?
CaV13 FRET inh: -4; Casp6 inh: 23; XiGFP reactiv: 2; FN deposition inh: 60*

What do the screens show for `CCC(=O)Oc1ccc2c(c1)O/C(=C\c1ccco1)C2=O`?
CaV13 FRET inh: -30; Casp6 inh: 59*; XiGFP reactiv: 0; FN deposition inh: 4; DENV2 CPE rescue: 7

Results for CC1CCCC(NC(=O)COC(=O)c2ccc([N+](=O)[O-])o2)C1C (stereo not drawn) ?
CaV13 FRET inh: -6; Casp6 inh: 0; XiGFP reactiv: 0; DENV2 CPE rescue: 3

Results for CC(OC(=O)C1=COCCO1)C(=O)Nc1ccc(Cl)cn1 (stereo not drawn) ?
CaV13 FRET inh: -8; Casp6 inh: 1; XiGFP reactiv: 0; FN deposition inh: 3; DENV2 CPE rescue: 70*

What do the screens show for `COc1ccc(-c2ccc([C@@H]3[C@@H](CO)N4C(=O)CNC[C@@H]34)cc2)cc1`?
Casp6 inh: 11; XiGFP reactiv: 0; DENV2 CPE rescue: 7
